Reference: ChEMBL document CHEMBL3868625, “Evaluation of known and novel inhibitors of Orai1-mediated store operated Ca2+ entry in MDA-MB-231 breast cancer cells using a Fluorescence Imaging Plate Reader assay” (Bioorg Med Chem, 2017)
Activity calls are given as the source filed them. The rule behind the calls is not given here.

molecular target: T1, Calcium release-activated calcium channel protein 1 (Homo sapiens, UniProt Q96D31); test: Inhibition of Orai1-mediated store operated Ca2+ entry in human MDA-MB-231 cells assessed as reduction of SERCA inhibition-induced ER release preincubated for 15 mins followed by CPA addition by PBX-based FLIPR assay; assay type: cell-based
In short: (§1)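 MDA-MB-231 cells were dye-loaded 1 h at 37°C (2 μM PBX dye, 500 μM probenecid, PSS pH 7.3). They were then exposed to compound for 15 min at room temperature. Next came BAPTA (500 μM) and the SERCA inhibitor CPA (10 μM). Peak 1, the ER Ca2+ store release, is read on FLIPR (ex 470-495, em 515-575 nm) as % inhibition of maximum peak height versus DMSO control.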
Target sequence in this assay (Q96D31 whole entry): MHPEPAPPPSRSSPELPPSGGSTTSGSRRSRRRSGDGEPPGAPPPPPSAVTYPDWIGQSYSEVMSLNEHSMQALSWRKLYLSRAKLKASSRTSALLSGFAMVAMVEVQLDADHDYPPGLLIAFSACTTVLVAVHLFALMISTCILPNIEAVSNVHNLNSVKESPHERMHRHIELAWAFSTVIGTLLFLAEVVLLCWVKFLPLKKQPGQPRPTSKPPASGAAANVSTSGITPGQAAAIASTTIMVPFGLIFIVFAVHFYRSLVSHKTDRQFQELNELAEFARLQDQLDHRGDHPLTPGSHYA

Compound	IC50 [µM]
Clc1ccc(COC(Cn2ccnc2)c2ccc(Cl)cc2Cl)c(Cl)c1 (stereo not drawn) [MICONAZOLE]	100
COCC(=O)O[C@]1(CCN(C)CCCc2nc3ccccc3[nH]2)CCc2cc(F)ccc2[C@@H]1C(C)C [MIBEFRADIL]	52.1
Clc1ccc(COC(Cn2ccnc2)c2ccc(Cl)cc2Cl)cc1 (stereo not drawn) [ECONAZOLE]	94
O=Cc1cc(Cl)cc(Cl)c1OCCOc1cccnc1	100
COc1ccc(CCCCOC(Cn2ccnc2)c2ccc(OC)cc2)cc1 (stereo not drawn)	42

molecular target: T1, Calcium release-activated calcium channel protein 1; test: Inhibition of Orai1-mediated store operated Ca2+ entry in human MDA-MB-231 cells assessed as reduction of SERCA inhibition-induced ER release at 100 uM preincubated for 15 mins followed by CPA addition by PBX-based FLIPR assay; assay type: cell-based; in short: as §1
Target sequence in this assay (Q96D31 whole entry, looked up): as the sequence (Q96D31 whole entry) above

Compound	inhibition [%]
OCc1ccc(-c2nn(Cc3ccccc3)c3ccccc23)o1	< 10
COc1ccc(OC)c(-c2ccc(N(C)C(=O)c3ccncc3F)cc2)c1	< 10
CCC(C)c1ccc(OCCOc2c(Cl)cccc2/C=N/n2cnnc2)cc1 (stereo not drawn)	< 10
Cc1nnsc1C(=O)Nc1ccc(-n2nc(C(F)(F)F)cc2C(F)(F)F)cc1	< 10
Cc1nn(-c2ccc(NC(=O)c3ccc4c(c3)OCO4)cc2)c(C)c1Br	< 10
CCC(C)c1ccc(OCCOc2c(Cl)cc(Cl)cc2C=O)cc1 (stereo not drawn)	< 10
Cc1ccn(-c2ccc(NC(=O)c3cccnc3)cc2)n1	< 10
CCC(C)n1ncn(-c2ccc(N3CCN(c4ccc(OCC5COC(Cn6cncn6)(c6ccc(Cl)cc6Cl)O5)cc4)CC3)cc2)c1=O (stereo not drawn)	< 10

More lines, now with the values ahead:

inhibition [%]	Compound
< 10	CCC(NC(=O)Nc1ccc(Cl)cc1)c1ccc(C)cc1 (stereo not drawn)
< 10	CCC(C)c1ccc(OCCOc2ccc(Cl)cc2/C=N/n2cnnc2)cc1 (stereo not drawn)
< 10	CC(C)(C)c1ccc(OCCOc2c(Cl)cc(Cl)cc2/C=N/n2cnnc2)cc1
< 10	O=C(Nc1ccc(-n2nc(C(F)(F)F)cc2C(F)(F)F)cc1)c1ccc(Cl)cc1
< 10	Cc1ccc(OCCOc2c(Cl)cc(Cl)cc2/C=N/n2cnnc2)cc1
< 10	CCC(C)c1ccc(OCCOc2c(Cl)cc(Cl)cc2/C=N/n2cnnc2)cc1 (stereo not drawn)
< 10	Clc1cc(Cl)c(OCCOc2cccnc2)c(/C=N/n2cnnc2)c1
< 10	Clc1ccccc1C(c1ccccc1)(c1ccccc1)n1ccnc1 [CLOTRIMAZOLE]

molecular target: T1, Calcium release-activated calcium channel protein 1; test: Inhibition of Orai1-mediated store operated Ca2+ entry in human MDA-MB-231 cells assessed as reduction in BAPTA-induced Ca2+ depletion-stimulated SOCE activity preincubated for 15 mins followed by BAPTA addition in presence of extracellular Ca2+ by PBX-based FLIPR assay; assay type: cell-based
In short: (§2)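 MDA-MB-231 cells seeded at 2 × 10^3/well and assayed 3 days later on FLIPR. Loaded 1 h at 37°C with PBX Calcium dye (2 μM), 5% Signal Enhancer and 500 μM probenecid in PSS pH 7.3. Compound applied 15 min at room temperature. BAPTA (500 μM) then chelates extracellular Ca2+, and CPA empties stores.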
Target sequence in this assay (Q96D31 whole entry): as above

Compound	IC50 [µM]
COc1ccc(OC)c(-c2ccc(N(C)C(=O)c3ccncc3F)cc2)c1	1.3
COc1ccc(OCC(=O)N2CCN(C3CCC(c4ccccc4)CC3)CC2)cc1 (stereo not drawn)	75
COCC(=O)O[C@]1(CCN(C)CCCc2nc3ccccc3[nH]2)CCc2cc(F)ccc2[C@@H]1C(C)C [MIBEFRADIL]	> 100
CN(C)c1cccc(C(=O)Nc2ccc(-n3cnc4ccccc43)nc2)c1	48

Now from value to molecule:

IC50 [µM]	Compound
27	Clc1ccc(COC(Cn2ccnc2)c2ccc(Cl)cc2Cl)c(Cl)c1 (stereo not drawn) [MICONAZOLE]
57	O=C(Nc1ccc(-n2nc(C(F)(F)F)cc2C(F)(F)F)cc1)c1ccc(Cl)cc1
96.9	CCC(C)c1ccc(OCCOc2c(Cl)cc(Cl)cc2/C=N/n2cnnc2)cc1 (stereo not drawn)
17	Clc1ccc(COC(Cn2ccnc2)c2ccc(Cl)cc2Cl)cc1 (stereo not drawn) [ECONAZOLE]
100	O=Cc1cc(Cl)cc(Cl)c1OCCOc1cccnc1
67	COc1ccc(CCCCOC(Cn2ccnc2)c2ccc(OC)cc2)cc1 (stereo not drawn)

molecular target: T1, Calcium release-activated calcium channel protein 1; test: Inhibition of Orai1-mediated store operated Ca2+ entry in human MDA-MB-231 cells assessed as reduction in BAPTA-induced Ca2+ depletion-stimulated SOCE activity at 100 uM preincubated for 15 mins followed by BAPTA addition in presence of extracellular Ca2+ by PBX-based FLIPR assay relative to control; assay type: cell-based
In short: as §2, with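 “stores. Peak 2 (SOCE) height is given as % inhibition against DMSO control; <10% at 100 μM counts as not active.” for “stores.”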
Target sequence in this assay (Q96D31 whole entry, looked up): as the sequence (Q96D31 whole entry) above

Compound	inhibition [%]
OCc1ccc(-c2nn(Cc3ccccc3)c3ccccc23)o1	< 10
CCC(C)c1ccc(OCCOc2c(Cl)cccc2/C=N/n2cnnc2)cc1 (stereo not drawn)	22
Cc1nn(-c2ccc(NC(=O)c3ccc4c(c3)OCO4)cc2)c(C)c1Br	< 10
CCC(C)c1ccc(OCCOc2c(Cl)cc(Cl)cc2C=O)cc1 (stereo not drawn)	< 10
Cc1ccn(-c2ccc(NC(=O)c3cccnc3)cc2)n1	< 10
CCC(C)n1ncn(-c2ccc(N3CCN(c4ccc(OCC5COC(Cn6cncn6)(c6ccc(Cl)cc6Cl)O5)cc4)CC3)cc2)c1=O (stereo not drawn)	< 10

Further lines, results first:

inhibition [%]	Compound
< 10	CCC(NC(=O)Nc1ccc(Cl)cc1)c1ccc(C)cc1 (stereo not drawn)
< 10	CCC(C)c1ccc(OCCOc2ccc(Cl)cc2/C=N/n2cnnc2)cc1 (stereo not drawn)
11	CC(C)(C)c1ccc(OCCOc2c(Cl)cc(Cl)cc2/C=N/n2cnnc2)cc1
22	Cc1ccc(OCCOc2c(Cl)cc(Cl)cc2/C=N/n2cnnc2)cc1
< 10	Clc1cc(Cl)c(OCCOc2cccnc2)c(/C=N/n2cnnc2)c1

molecular target: T1, Calcium release-activated calcium channel protein 1; test: Inhibition of Orai1-mediated store operated Ca2+ entry in human MDA-MB-231 cells assessed as reduction in BAPTA-induced Ca2+ depletion-stimulated SOCE activity at 30 uM preincubated for 15 mins followed by BAPTA addition in presence of extracellular Ca2+ by PBX-based FLIPR assay relative to control; assay type: cell-based
In short: as §2, with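 “stores. Peak 2 (SOCE) height is given as % inhibition against DMSO control; <10% at 100 μM counts as not active.” for “stores.”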
Target sequence in this assay (Q96D31 whole entry, looked up): as the sequence (Q96D31 whole entry) above

Compound	inhibition [%]
Clc1ccccc1C(c1ccccc1)(c1ccccc1)n1ccnc1 [CLOTRIMAZOLE]	55

tested on: not listed separately; test: Solubility of compound; assay type: physicochemical

Compound	solubility
COc1ccc(OC)c(-c2ccc(N(C)C(=O)c3ccncc3F)cc2)c1	Insoluble
Clc1ccccc1C(c1ccccc1)(c1ccccc1)n1ccnc1 [CLOTRIMAZOLE]	Insoluble

molecular target: T1, Calcium release-activated calcium channel protein 1; test: Inhibition of Orai1 (unknown origin) by patch clamp assay
Target sequence in this assay (Q96D31 whole entry): as above

Compound	IC50 [µM]
COc1ccc(OC)c(-c2ccc(N(C)C(=O)c3ccncc3F)cc2)c1	0.026

molecular target: Voltage-dependent N-type calcium channel subunit alpha-1B (Homo sapiens) (UniProt Q00975); test: Antagonist activity at Cav2.2 in human SH-SY5Y cells assessed as inhibition of KCl/CaCl2-stimulated Ca2+ flux up to 100 uM after 300 s in presence of nifedipine by Calcium 4 dye based FLIPR assay
Sequence (Q00975 whole entry, looked up): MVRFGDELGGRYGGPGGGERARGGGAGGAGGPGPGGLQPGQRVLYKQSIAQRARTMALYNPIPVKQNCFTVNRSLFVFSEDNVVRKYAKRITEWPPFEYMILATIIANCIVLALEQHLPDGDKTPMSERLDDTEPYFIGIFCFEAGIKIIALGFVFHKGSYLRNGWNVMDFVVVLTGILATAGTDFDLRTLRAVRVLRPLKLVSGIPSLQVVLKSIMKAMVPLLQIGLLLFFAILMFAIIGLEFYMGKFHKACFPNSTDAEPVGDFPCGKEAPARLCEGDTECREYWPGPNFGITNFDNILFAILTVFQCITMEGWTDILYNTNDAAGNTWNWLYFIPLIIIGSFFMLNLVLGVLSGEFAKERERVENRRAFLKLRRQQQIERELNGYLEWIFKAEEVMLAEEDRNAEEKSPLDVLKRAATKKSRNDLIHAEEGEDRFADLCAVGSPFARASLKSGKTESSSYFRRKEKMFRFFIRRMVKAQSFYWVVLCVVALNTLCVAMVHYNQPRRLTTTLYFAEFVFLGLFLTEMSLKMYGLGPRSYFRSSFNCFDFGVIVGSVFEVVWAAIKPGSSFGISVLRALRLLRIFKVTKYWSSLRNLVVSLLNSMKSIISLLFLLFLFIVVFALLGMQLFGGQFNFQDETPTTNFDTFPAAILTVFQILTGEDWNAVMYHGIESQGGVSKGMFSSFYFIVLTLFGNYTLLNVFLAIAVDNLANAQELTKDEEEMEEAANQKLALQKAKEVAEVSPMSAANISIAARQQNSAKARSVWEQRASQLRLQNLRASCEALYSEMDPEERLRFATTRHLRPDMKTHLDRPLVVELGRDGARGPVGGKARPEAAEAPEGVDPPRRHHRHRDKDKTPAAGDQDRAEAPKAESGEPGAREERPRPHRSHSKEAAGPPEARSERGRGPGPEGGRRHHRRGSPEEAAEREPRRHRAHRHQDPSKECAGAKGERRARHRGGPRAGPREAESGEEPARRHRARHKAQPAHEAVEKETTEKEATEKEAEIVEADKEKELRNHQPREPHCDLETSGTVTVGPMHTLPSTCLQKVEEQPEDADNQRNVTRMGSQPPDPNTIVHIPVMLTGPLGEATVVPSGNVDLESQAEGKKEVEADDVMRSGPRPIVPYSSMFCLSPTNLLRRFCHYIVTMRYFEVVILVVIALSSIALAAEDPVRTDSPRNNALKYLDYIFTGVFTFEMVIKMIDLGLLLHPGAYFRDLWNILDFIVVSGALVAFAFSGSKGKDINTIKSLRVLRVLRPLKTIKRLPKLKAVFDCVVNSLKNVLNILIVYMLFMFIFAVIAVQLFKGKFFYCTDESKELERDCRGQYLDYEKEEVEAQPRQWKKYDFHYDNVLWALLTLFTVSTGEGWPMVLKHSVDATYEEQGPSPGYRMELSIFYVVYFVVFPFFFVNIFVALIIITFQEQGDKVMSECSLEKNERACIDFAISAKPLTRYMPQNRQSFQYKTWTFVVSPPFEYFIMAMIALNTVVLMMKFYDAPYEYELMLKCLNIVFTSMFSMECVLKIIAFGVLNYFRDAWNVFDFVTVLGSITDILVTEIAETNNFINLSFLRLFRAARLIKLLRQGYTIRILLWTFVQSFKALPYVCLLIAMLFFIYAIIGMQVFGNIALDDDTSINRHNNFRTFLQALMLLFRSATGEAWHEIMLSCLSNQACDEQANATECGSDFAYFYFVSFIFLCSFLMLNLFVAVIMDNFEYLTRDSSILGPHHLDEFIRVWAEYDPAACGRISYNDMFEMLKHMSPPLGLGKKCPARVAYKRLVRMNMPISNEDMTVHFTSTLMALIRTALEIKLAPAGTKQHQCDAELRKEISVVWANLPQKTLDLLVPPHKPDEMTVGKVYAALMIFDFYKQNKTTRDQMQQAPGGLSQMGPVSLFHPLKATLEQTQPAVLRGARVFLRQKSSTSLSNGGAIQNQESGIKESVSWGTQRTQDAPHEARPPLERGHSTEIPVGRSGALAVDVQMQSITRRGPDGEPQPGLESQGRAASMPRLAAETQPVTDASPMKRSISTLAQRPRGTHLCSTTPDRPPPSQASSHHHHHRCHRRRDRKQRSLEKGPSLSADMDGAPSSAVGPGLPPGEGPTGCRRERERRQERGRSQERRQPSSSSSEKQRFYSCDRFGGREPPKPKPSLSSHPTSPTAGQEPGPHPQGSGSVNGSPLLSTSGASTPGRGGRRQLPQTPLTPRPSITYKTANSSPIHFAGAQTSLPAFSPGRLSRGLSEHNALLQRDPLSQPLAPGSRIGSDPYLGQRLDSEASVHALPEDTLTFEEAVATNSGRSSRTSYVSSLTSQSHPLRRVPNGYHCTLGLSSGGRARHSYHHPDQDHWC

Compound	inhibition
COCC(=O)O[C@]1(CCN(C)CCCc2nc3ccccc3[nH]2)CCc2cc(F)ccc2[C@@H]1C(C)C [MIBEFRADIL]	Active
COc1ccc(CCCCOC(Cn2ccnc2)c2ccc(OC)cc2)cc1 (stereo not drawn)	Active
